TAAR1 antag: antagonists of human TAAR1; Q96RJ0; CHO RD-HGA16 TAAR1, Fluo-8 calcium fluorescence, antagonist; inhibition, % at 3 µM; 1.5% of 360,000 active;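 active = inhibition above a per-plate cutoff, the mean inhibition of test compounds on that plate plus 3 SD, cut at about 49% in these data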;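 also: 0% = DMSO plus EC80 beta-PEA response and 100% = DMSO alone without agonist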
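System: RD-HGA16 CHO cells with stable hTAAR1 and Gα16 | Probe or stimulus: EC80 β-phenethylamine stimulus | Dosing: 3 µM, single point | Times: Dye loading 75 min at 37 °C, then 30 min room temperature | Measured by: Fluo-8 calcium-sensitive fluorescence | Read-out basis: % inhibition of agonist calcium response | Replicates: n of 1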
CHO parental Ca: counter-screen: ATP calcium response change in parental CHO cells; parental CHO-K1, ATP-induced calcium, Fluo-8 fluorescence; inhibition, % at 5.6 µM; 0.63% of 330,000 active;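 active = inhibition above that plate's mean sample inhibition plus 3 SD, cut at about 26% in these data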;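 also: 0% = ATP-challenged DMSO wells and 100% = DMSO wells without ATP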
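Assay system: untransfected parental CHO cell line. Also added: ATP agonist challenge. Dosing: one dose, 5.6 µM nominal. Measured by: Fluo-8 fluorescence. Read-out: % inhibition. Benchmarks: ATP wells versus no-ATP DMSO wells. Repeats: no replicates.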
OX1R antag-1: antagonists of human orexin 1 receptor (OX1R) | OX1R-expressing cells, FRET antagonist read-out | 1.8% of 330,000 active | inhibition, % at 6.6 µM | O43613; in the data active = inhibition mostly above about 38%, no sharp cut-off; inactive = mostly below about 40%;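 also: 0% = agonist challenge alone and 100% = reference antagonist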
Target sequence (O43613 whole entry, looked up): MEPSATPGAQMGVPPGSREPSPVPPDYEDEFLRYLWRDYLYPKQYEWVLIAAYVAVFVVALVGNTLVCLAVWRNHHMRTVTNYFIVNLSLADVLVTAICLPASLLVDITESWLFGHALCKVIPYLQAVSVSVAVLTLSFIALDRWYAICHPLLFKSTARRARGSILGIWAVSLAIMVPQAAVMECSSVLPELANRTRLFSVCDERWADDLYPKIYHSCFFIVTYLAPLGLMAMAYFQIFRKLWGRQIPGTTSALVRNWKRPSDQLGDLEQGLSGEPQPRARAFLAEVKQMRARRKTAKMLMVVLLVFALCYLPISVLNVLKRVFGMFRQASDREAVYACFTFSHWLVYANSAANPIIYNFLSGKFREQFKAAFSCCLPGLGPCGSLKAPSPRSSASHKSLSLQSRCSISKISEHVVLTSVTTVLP
GPR7 antagonist: blocks human GPR7 receptor signaling | GPR7-expressing cells, fluorescence antagonist assay | 1.1% of 290,000 active | P48145 | inhibition, % at 4.4 µM | AID 1861; in the data active = inhibition above about 16%, passing the limit was not always enough;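 also: cells stimulated with the agonist NPW; 0% = agonist with vehicle and 100% = vehicle without agonist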
TAAR1 agonist: human TAAR1 agonism; Q96RJ0; CHO RD-HGA16 TAAR1, Fluo-8 calcium fluorescence; vehicle wells 0%, saturating PEA agonist 100%; activation, % at 3 µM; 0.99% of 360,000 active; AID 624467;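 active = activation above the mean activation of all test compounds in the run plus 3 SD, cut at about 38% in these data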
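Test system: RD-HGA16 (CHO) cells co-expressing Gα16 and hTAAR1 / Benchmarks: DMSO vehicle as 0%, PEA at EC100 as 100% / Repeats: no replicates (n 1) / Measure: % activation from peak over basal fluorescence ratio, DMSO-to-PEA scaled / Timing: 17-24 h plating, Fluo-8 75 min 37 °C, 30 min RT / Technique: kinetic Fluo-8 calcium fluorescence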
OX1R antag-2: antagonists of human orexin 1 receptor; O43613; CHO/OX1R cells, Fluo-8 calcium fluorescence, orexin A; inhibition, % at 5 µM; 0.43% of 330,000 active;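 active = inhibition above its plate's threshold, mean inhibition of all tested compounds on the plate plus 3 SD, cut at about 37% in these data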;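 also: 0% = orexin A challenge wells and 100% = SB-334867-A antagonist wells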
The depositor's hits bear a star; . = no result given. Shown are actives, neighbours in structure and some others; about 4.6% of the full set was active somewhere.

SMILES	TAAR1 antag	CHO parental Ca	OX1R antag-1	GPR7 antagonist	TAAR1 agonist	OX1R antag-2
COc1ccc(Cl)cc1N1C(=O)C2CCCN2C1c1ccc(F)c(F)c1 (configuration not stated)	-24	-27	10	16*	-2	-16
CCC(C)NC(=O)COC(=O)c1ccc(Cl)cc1O (configuration not stated)	1	8	13	-3	5	-21
O=Cc1c[nH]c2cccc(OCc3ccccc3)c12	49*	.	.	.	-2	.
CC1(C(=O)NS(=O)(=O)c2ccccc2Cl)CCN1C(=O)Cc1cccc2ccccc12 (configuration not stated)	-8	.	.	.	0	.
Cc1ccc(Nc2nc(N)nc(CSc3ncccn3)n2)cc1	2	-12	18	-3	3	-29
O=C(c1ccc([N+](=O)[O-])s1)N1CCN(c2ccccn2)CC1	6	1	46*	4	0	-5
CCOC(=O)C1CCN(c2c(NCCCN(C)C3CCCCC3)c(=O)c2=O)CC1	-12	-2	7	-8	0	-13
COc1ccccc1C=NNC(=O)NN=Cc1ccccc1OC	-3	.	.	.	-1	.
CCOC(=O)CC1C(=O)NCCN1C(=O)c1ccc(F)cc1F (configuration not stated)	-7	-5	6	-4	14	-16
Cc1ccsc1C(=O)N1CCN(c2ccccn2)CC1	-8	-10	-5	-2	0	-16
Cc1ccc(C)c(N2CCN(C(=O)COc3cc(=O)n(C)c4ccccc34)CC2)c1	24	-5	10	-10	10	-20
O=c1[nH]c2ccc(Cl)cc2[nH]1	-6	.	.	.	2	.
O=C(c1nn2c(C(F)(F)F)cc(-c3ccc(F)cc3)nc2c1Cl)N1CCOCC1	-9	-9	9	1	-1	-19
O=C(CNC(=O)c1cc(Cl)cc([N+](=O)[O-])c1)OCC(=O)N1CCCCC1	0	-17	41*	.	0	-6
COc1ccc(NC(=O)c2ccc(-c3ccc(F)cc3)o2)cc1OC	35	.	.	.	12	.
O=C1CN(C(=O)c2cc([N+](=O)[O-])ccc2Cl)C(c2ccccc2)c2cc(F)ccc2N1 (configuration not stated)	-7	-14	27	-7	2	-22
CCOC(=O)C1CCCN(c2nc3c(C)cccn3c(=O)c2/C=C(\C#N)C(=O)NCc2ccco2)C1 (configuration not stated)	46	-38	27	-2	52*	-51
O=C(NN1C(=O)C2C3C=CC(C3)C2C1=O)c1ccncc1 (configuration not stated)	-15	-9	4	3	1	4
CN(C)c1ccc(NC2=C(Cl)C(=O)c3ccccc3C2=O)cc1	66*	35*	92*	6	3	31
CCCN1C=CC(=C/C=C(\C#N)C(=O)OCC)C=C1	.	33*	73*	8	.	36
COc1ccccc1C(=O)N/N=C1/NC(=O)CC(C(=O)Nc2ccccc2)S1 (configuration not stated)	-26	5	2	-19	2	-7
Cc1ccc(S(=O)(=O)Nc2cccc3cccnc23)cc1	27	42*	19	9	5	27
C#CCOCCOCCOCCNc1nc(N2CCN(C(=O)CCCCCCCCCCNC(=O)[C@H]([C@@H](C)CC)n3cc(CCCCCN)nn3)CC2)nc(N2CCN(C(=O)CCCCCCCCCCNC(=O)[C@H](CO)n3cc(CCCCCN)nn3)CC2)n1	.	68*	8	.	.	21
CC(NC(=O)Cc1ccc(F)cc1)c1ccccc1 (configuration not stated)	4	-22	11	-11	7	-19
COc1ccc(NC(=O)c2cc(-c3cc(F)ccc3OC)n[nH]2)c(C)c1	10	.	.	.	4	.
SMILES	TAAR1 antag	CHO parental Ca	OX1R antag-1	GPR7 antagonist	TAAR1 agonist	OX1R antag-2
CCOC(=O)c1sc(NC(=O)Nc2ccc(Cl)cc2)nc1C	28	43*	67	5	26	43
CCOC(=O)N1CCc2c(sc3c2c(=O)n(Cc2ccccc2)c(=O)n3CC(=O)NCCOC)C1	4	-14	19	-6	10	-13
CC(NC(=O)c1ccccc1F)c1nnc(SCC(=O)NC2CCCCC2)n1C (configuration not stated)	-10	-4	29	-17	1	-3
CC1(C)N=c2ccc([N+](=O)[O-])c(N)c2=[N+]1[O-]	-25	-7	75*	-2	2	3
CC(C)(C)CN1CCNC(=O)C1CC(=O)NCCc1cnn(-c2ccccc2)c1 (configuration not stated)	9	-20	25	5	11	-28
O=C(COC(=O)C1CCC1)Nc1cccc(Cl)c1	2	-14	1	.	3	-16
O=C(COC(=O)[C@H](Cc1ccccc1)N1C(=O)c2ccccc2C1=O)Nc1ccc2c(c1)OCO2	56*	-1	37	1	15	-1
COc1ccc(CNc2ncnc3c2[nH]c2ccccc23)cc1	40	24	52*	15	34	26
COc1cc(-c2nnc(COC(=O)CSc3cc(C)c4ccccc4n3)o2)cc(OC)c1OC	-5	-18	70*	-5	2	10
NC1=C(c2ccccc2)C(=O)NC1=O	-1	-15	40*	25	-1	-15
CNC(=O)c1cc(Oc2ccc(NC(=O)Nc3ccc(Cl)c(C(F)(F)F)c3)cc2)ccn1	47	19	47*	.	44*	39
C/C(=N/NC(=O)CN(c1ccccc1)S(=O)(=O)c1ccccc1)c1ccccc1O	-4	0	50*	-2	1	-24
O=C(Cc1ccccc1)Nc1ccc(N2CCOCC2)cc1	8	5	8	20	4	-8
NC(=O)c1sc2nc3c(c(-c4cccs4)c2c1N)CCCC3	.	.	.	-12	.	.
CCOc1ccccc1N1CCN(Cc2cccc(OC)c2OC)CC1	9	-34	8	-6	13	-41
Cc1ccccc1C(=O)Nc1ccc(C(=O)N/N=C/c2ccc(O)c(Br)c2)cc1	52*	-21	16	8	10	-9
O=C(NCc1ccc(-c2csnn2)cc1)c1cc(Cl)cc(Cl)c1	-10	-12	4	-3	2	-23
O=C(Nc1ccc(F)cc1)c1ccccc1F	-2	-8	-1	-7	9	4
Cc1cc(C(=O)OCC(=O)NCc2cccs2)ccc1[N+](=O)[O-]	4	-13	16	.	1	1
Cc1ccc2nc3ccc(N4CCCC4)nn3c(=O)c2c1	-14	-2	78*	-1	5	-16
CCOc1ccc(Nc2ccc(C(=O)O)cc2[N+](=O)[O-])cc1	-31	1	35	5	-1	-18
COc1ccc(NS(=O)(=O)c2cccc(C(=O)N/N=C/c3ccc4c(c3)OCCO4)c2)cc1	-2	-8	10	6	5	-3
O=C(OCC(=O)N1CCCCCC1)c1ccc([N+](=O)[O-])cc1Cl	3	2	46*	-1	7	-26

Screening results as filed in PubChem.
